# Compound activity from PubChem BioAssay.
# In the library only some 4% were active in any assay of this set; here they are far more common.
# TAAR1 antagonist: antagonists of human TAAR1. AID 624466. 1.5% of 360,000 active. inhibition, % at 3 µM. Q96RJ0. CHO RD-HGA16 TAAR1, Fluo-8 calcium fluorescence, antagonist;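 active = inhibition above a per-plate cutoff, the mean inhibition of test compounds on that plate plus 3 SD, cut at about 49% in these data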;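 also: 0% = DMSO plus EC80 beta-PEA response and 100% = DMSO alone without agonist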
# Target sequence (Q96RJ0 whole entry, looked up): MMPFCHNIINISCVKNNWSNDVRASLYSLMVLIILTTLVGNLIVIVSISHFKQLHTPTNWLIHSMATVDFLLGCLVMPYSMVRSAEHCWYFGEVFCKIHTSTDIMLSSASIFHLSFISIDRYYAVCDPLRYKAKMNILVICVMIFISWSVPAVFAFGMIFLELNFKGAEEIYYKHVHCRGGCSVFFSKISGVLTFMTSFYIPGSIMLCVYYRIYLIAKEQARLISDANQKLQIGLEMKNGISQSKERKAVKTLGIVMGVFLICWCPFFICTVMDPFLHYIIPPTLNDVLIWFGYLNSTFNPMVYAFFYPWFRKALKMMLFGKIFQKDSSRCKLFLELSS
#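 System: CHO RD-HGA16 cells bearing hTAAR1. Reagent: EC80 β-phenethylamine stimulus. Schedule: seeding 17-24 h prior, 75-min 37 °C, 30-min RT dye loading. Signal: Fluo-8 intracellular calcium dye fluorescence, real-time kinetic reads. Read-out: % inhibition from peak post-agonist over basal fluorescence ratio. Benchmarks: vehicle wells and EC80 agonist wells. Replicates: n of 1.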
# OX1R antag-1: antagonists of human orexin 1 receptor (OX1R) | OX1R-expressing cells, FRET antagonist read-out | inhibition, % at 6.6 µM | 1.8% of 330,000 active | AID 485270; in the data active = inhibition mostly above about 38%, no sharp cut-off; inactive = mostly below about 40%;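 also: 0% = agonist challenge alone and 100% = reference antagonist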
# CHO parental Ca: counter-screen: ATP calcium response change in parental CHO cells | parental CHO-K1, ATP-induced calcium, Fluo-8 fluorescence | inhibition, % at 5.6 µM | 0.63% of 330,000 active | AID 463079;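 active = inhibition above that plate's mean sample inhibition plus 3 SD, cut at about 26% in these data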;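 also: 0% = ATP-challenged DMSO wells and 100% = DMSO wells without ATP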
#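 Assay system: untransfected parental CHO cell line. Also added: ATP agonist challenge. Dosing: one dose, 5.6 µM nominal. Measured by: Fluo-8 fluorescence. Read-out: % inhibition. Benchmarks: ATP wells versus no-ATP DMSO wells. Repeats: no replicates.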
# NTR1 agonist: NTR1 (human) agonism; P30989; NTR1-U2OS beta-arrestin-GFP spot imaging, agonist mode; activation, % at 20 µM; 0.17% of 330,000 active; AID 493036;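 active = activation at or above 40% of the spot to cytoplasm intensity ratio, with at least 20 cells analyzed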;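 also: 0% = DMSO without peptide and 100% = 100 nM NTR1 peptide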
# Target sequence (P30989 whole entry, looked up): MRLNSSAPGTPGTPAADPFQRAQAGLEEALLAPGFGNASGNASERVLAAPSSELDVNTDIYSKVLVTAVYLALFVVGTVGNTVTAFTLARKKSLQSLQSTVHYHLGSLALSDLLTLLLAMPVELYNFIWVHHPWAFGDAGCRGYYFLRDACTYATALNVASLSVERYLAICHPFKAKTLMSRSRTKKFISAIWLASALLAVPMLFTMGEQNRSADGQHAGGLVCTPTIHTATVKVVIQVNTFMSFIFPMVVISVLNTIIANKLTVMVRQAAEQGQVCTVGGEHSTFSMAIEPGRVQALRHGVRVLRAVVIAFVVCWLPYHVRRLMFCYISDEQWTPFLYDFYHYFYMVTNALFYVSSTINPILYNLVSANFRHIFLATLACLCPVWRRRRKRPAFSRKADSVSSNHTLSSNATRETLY
# TAAR1 ag: human TAAR1 agonism | 0.99% of 360,000 active | AID 624467 | Q96RJ0 | activation, % at 3 µM | CHO RD-HGA16 TAAR1, Fluo-8 calcium fluorescence; vehicle wells 0%, saturating PEA agonist 100%;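 active = activation above the mean activation of all test compounds in the run plus 3 SD, cut at about 38% in these data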
#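 Signal – calcium-sensitive Fluo-8 signal, excitation 470-495, emission 515-575 nm · System – RD-HGA16 (CHO) cells co-expressing Gα16 and hTAAR1 · Incubation – 17-24 h seeding, 75 min 37 °C dye, 30 min RT · Compound dosing – 3 µM single concentration · Repeats – no replicates (n 1)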
# OX1R antag-2: antagonists of human orexin 1 receptor; O43613; CHO/OX1R cells, Fluo-8 calcium fluorescence, orexin A; inhibition, % at 5 µM; 0.43% of 330,000 active; AID 434989;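 active = inhibition above its plate's threshold, mean inhibition of all tested compounds on the plate plus 3 SD, cut at about 37% in these data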;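 also: 0% = orexin A challenge wells and 100% = SB-334867-A antagonist wells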
# TAAR1 ag conf: confirmation of human TAAR1 agonists. shares compounds with TAAR1 ag. activation, % at 3 µM. AID 651783. CHO RD-HGA16 TAAR1, Fluo-8 calcium fluorescence; scaled: DMSO 0%, maximal phenethylamine 100%. 82% of 2,400 active;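 active = activation above a cutoff set at the run's mean compound activation plus 3 SD, cut at about 39% in these data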
# Ga16 ag counter: nonselective agonist in parental cells, TAAR1 agonist counter-screen | shares compounds with TAAR1 ag | CHO-Ga16 parental, Fluo-8 calcium fluorescence; normalized to maximal ATP response, DMSO zero | activation, % at 3 µM | 50% of 2,400 active | AID 651787;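 active = activation above the run cutoff, the mean activation over all tested wells plus 3 SD, cut at about 12% in these data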;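 also: 0% = DMSO wells and 100% = maximal ATP response on the peak over basal ratio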
# TAAR1 desens: counter-screen for human TAAR1 agonists: agonists that desensitize TAAR1. inhibition, % at 3 µM. 46% of 2,400 active. shares compounds with TAAR1 ag. CHO RD-HGA16 hTAAR1, Fluo-8 calcium, beta-PEA response inhibition. AID 651951;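 active = inhibition above the run cutoff, the mean inhibition of all test compounds plus 3 SD, cut at about 49% in these data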;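 also: beta-PEA stimulus applied at its EC80; loss of beta-PEA calcium signal after compound pretreatment read as receptor desensitization; 0% = DMSO with beta-PEA at EC80 and 100% = DMSO alone without agonist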
# Ga16 nonsel ant: nonselective Ga16 antagonist in TAAR1 agonist counter-screen; shares compounds with TAAR1 ag; CHO-Ga16 ATP-induced calcium, Fluo-8 fluorescence; inhibition, % at 3 µM; 39% of 2,400 active; AID 651952;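 active = inhibition above the plate's mean compound inhibition plus 3 SD, computed per plate, cut at about 22% in these data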;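 also: 0% = EC80 ATP with DMSO and 100% = DMSO wells without ATP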
# * = called active by the depositor; . = not tested or not shown.
SMILES,TAAR1 antagonist,OX1R antag-1,CHO parental Ca,NTR1 agonist,TAAR1 ag,OX1R antag-2,TAAR1 ag conf,Ga16 ag counter,TAAR1 desens,Ga16 nonsel ant
O=c1cc(CSc2nnnn2-c2ccccc2)nc(Nc2ccc(F)cc2)[nH]1,31.6,16.5,-5.8,11.6,66.5*,19.6,97.2*,5.2,67.1*,25.6*
CC(C(=O)Nc1ccc(Cl)cc1)c1ncc(C(F)(F)F)cc1Cl (stereo unspecified),12.6,-0.5,-8.8,1.5,4.3,-15.2,.,.,.,.
CCNC(=S)NNC(=O)c1ccc(OC)cc1,0.0,7.0,0.4,-0.2,4.9,3.5,.,.,.,.
CC(=O)c1cn(C2OC(CO)C3OC(C)(C)OC32)c(=O)n(C)c1=O (stereo unspecified),-3.6,10.6,-0.6,0.1,1.2,-9.5,.,.,.,.
Cc1cccc(NC(=O)CNC(=O)COc2cccnc2[N+](=O)[O-])c1C,0.2,16.8,-3.4,1.4,16.8,-5.6,.,.,.,.
CC(C)C[C@@H](NC(=O)C1CCC(CNC(=O)[C@@H]2CCCN2C(=O)OC(C)(C)C)CC1)C(=O)O (stereo partly specified),-4.9,.,.,1.7,-0.4,.,.,.,.,.
CC(=O)c1ccc(S(=O)(=O)N2CCN(C(=O)C(=O)c3cccc(C(F)(F)F)c3)CC2)cc1,7.7,.,.,.,-0.1,.,.,.,.,.
O=C(NC(Cc1c[nH]c2ccccc12)C(=O)O)c1cccs1 (stereo unspecified),-7.1,19.6,-0.4,2.3,0.6,-12.4,.,.,.,.
COC(=O)C1=C(C)N(Cc2ccccc2C(F)(F)F)C(=NCc2ccccc2)NC1CCc1ccccc1 (stereo unspecified),4.3,.,.,.,11.8,.,.,.,.,.
COC(=O)[C@@]1(Cc2ccc(F)cc2)[C@H]2c3cc(C(=O)N4CCCC4)n(CC4CC4)c3C[C@H]2CN1C(=O)c1ccccc1,22.6,.,.,.,69.8*,.,76.3*,38.3*,52.5*,32.4*
CC(C)C[C@H]1CN=C(Nc2ccccc2)N1CC1CCCCCC1,10.9,15.5,-6.4,-1.7,48.9*,-18.6,28.8,16.0*,19.3,22.1*
O=C(CCC(=O)Nc1ccc(F)cc1)N/N=C/c1ccccc1O,-7.6,6.1,-6.7,0.6,54.5*,-3.8,71.5*,4.6,48.4,10.7
NC(N)=N/N=C/c1ccc(OCc2ccccc2Cl)cc1,-10.8,8.1,14.7,15.5,49.8*,13.1,86.7*,54.6*,70.5*,60.6*
FC(F)Oc1ccccc1NC(=S)NCCc1ccccc1,-14.1,4.1,-18.3,-1.0,51.0*,-19.6,77.4*,5.4,35.2,5.2
COc1ccc(N2CC(C(=O)N3CCN(c4ccccc4F)CC3)CC2=O)cc1 (stereo unspecified),-6.4,11.2,0.9,1.4,2.1,-10.4,.,.,.,.
Nc1nccc(/C=C/c2c(F)cccc2Cl)n1,-4.6,27.9,-12.2,0.6,-0.6,-24.0,.,.,.,.
COCc1cc(C)nc(N2CCNCC2)c1C#N,7.8,6.0,-11.9,0.5,52.7*,-16.0,56.6*,0.1,22.5,3.0
CN(C1CCCCC1)S(=O)(=O)c1ccc(C(=O)Nc2sc3c(c2C(N)=O)CC(C)(C)NC3(C)C)cc1,38.9,21.9,3.9,1.3,84.6*,8.5,58.3*,38.7*,28.1,34.8*
O=S(=O)(NCc1csc(-c2ccccc2)n1)c1ccc(Cl)s1,-13.5,26.8,2.8,-0.6,-0.8,-2.2,.,.,.,.
COc1cccc(NC(=O)CCN2C(=O)c3cccc([N+](=O)[O-])c3C2=O)c1,-4.2,25.1,-5.4,-1.0,2.1,-3.0,.,.,.,.
Cn1c2c(c(=O)n(C)c1=O)CN(CCc1ccccc1)CN2,60.5*,6.0,-0.7,-0.2,91.3*,-10.3,73.7*,2.6,45.0,8.5
COc1ccc(CNC(=O)Nc2nc(C(N)Cc3ccc(F)cc3)cs2)cc1 (stereo unspecified),58.7*,.,.,.,57.0*,.,70.4*,33.9*,66.1*,59.0*
O=C(COC(=O)CCc1c[nH]c2ccccc12)NCCc1ccccc1,20.8,10.2,-5.7,0.4,11.5,-0.1,.,.,.,.
COC(=O)[C@]12C[C@H](CC(=O)N3CCN(C(=O)C4CC4)CC3)C(=O)N(CCC3=CCCCC3)C1=C[C@H](COCc1ccccc1)O[C@@H]2C,-3.9,.,.,.,-0.3,.,.,.,.,.
Cc1ccccc1CN1CCC(N2CCC(C(=O)NCC3CCCO3)CC2)CC1 (stereo unspecified),-10.2,34.0,-17.6,0.0,2.3,-6.9,.,.,.,.
SMILES,TAAR1 antagonist,OX1R antag-1,CHO parental Ca,NTR1 agonist,TAAR1 ag,OX1R antag-2,TAAR1 ag conf,Ga16 ag counter,TAAR1 desens,Ga16 nonsel ant
COc1ccccc1CCNC(=O)C(=O)NCC1OCCN1S(=O)(=O)c1ccc(C)cc1 (stereo unspecified),37.2,4.3,-20.5,-2.0,62.7*,-12.9,76.4*,1.9,58.1*,4.8
O=C(c1cccnc1)N1CCc2ccccc21,12.2,5.1,-9.2,-0.1,4.9,-2.2,.,.,.,.
NC(=O)c1ncn([C@@H]2O[C@H](C(=O)Nc3ccc(C(=O)N4CCCCC4)cc3)[C@@H](O)[C@H]2O)n1,-33.4,.,.,.,1.2,.,.,.,.,.
O=C(CNC(=O)c1ccccc1Br)N/N=C/c1ccccc1O,23.7,28.9,-13.2,-0.1,47.3*,-11.1,66.9*,3.0,39.9,6.9
CCCN(C)C1CN(Cc2cn(Cc3ccc(OC)cc3)nn2)S(=O)(=O)C1 (stereo unspecified),-28.0,.,.,.,3.8,.,.,.,.,.
O=C1Cc2cccc(=O)c(O)c2C(=O)O1,-14.0,.,.,.,1.7,.,.,.,.,.
Cc1ccccc1C(=O)NNC(=S)NC(=O)c1ccccc1,55.4*,-0.8,-1.6,3.5,123.3*,24.2,134.6*,111.9*,99.7*,78.1*
O=C(c1ccco1)N1CCN(C(=S)Nc2cccc([N+](=O)[O-])c2)CC1,4.0,24.7,-14.3,1.9,-0.5,-25.6,.,.,.,.
COCCNC(=O)Nc1ccc2nc(-c3cccs3)c(-c3cccs3)nc2c1,32.3,51.3,0.5,2.8,8.0,4.5,.,.,.,.
O=C(N/N=C/c1ccc(OCc2ccc(F)cc2)cc1)c1ccccc1,4.7,26.3,3.5,0.3,43.5*,-0.1,17.9,2.5,-0.5,0.4
O=[N+]([O-])c1ccccc1CS(=O)(=O)c1ccccc1,-7.3,13.0,-5.2,1.2,2.1,6.6,.,.,.,.
O=C(CN1CCCCC1)Nc1nc(-c2ccccc2)cs1,12.1,-11.3,-20.8,1.8,9.8,-22.8,.,.,.,.
CCCCC(CC)CNC(=O)C1C2C=CC(C2)C1C(=O)O (stereo unspecified),49.3*,12.1,-2.7,0.9,77.8*,-7.3,89.8*,5.1,50.9*,-3.4
Cc1onc(-c2c(F)cccc2Cl)c1C(=O)N1CCc2ccccc21,.,28.5,-10.8,-0.7,.,2.3,.,.,.,.
